A word on the IC50: it is the concentration that gives 50% inhibition. In general, EC50 refers to the concentration giving half of the maximal effect. A word on the half-life: it is the time needed for the level to fall by half in the phase considered.

The nature of series [1]: Inhibition of HIV integrase after 2 hrs by combined strand transfer assay. Details: species or system Human immunodeficiency virus. In outline: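 Integrase (400 ng) was incubated 2 h at 37 °C with 30 nM pre-processed U5 LTR duplex substrate, one strand DIG-tagged and the other biotin-tagged. 3′-processing/strand-transfer products were captured on streptavidin plates and detected with anti-DIG-alkaline phosphatase and p-nitrophenyl phosphate.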

Series [2] deals with Human immunodeficiency virus. Nature of the series: Antiviral activity against wild type HIV assessed as inhibition of p24 antigen production after 48 hrs by cell based luciferase reporter gene assay. The note with it: Human immunodeficiency virus 1, 48 h. The format is functional, organism-based.
Series [3] deals with Human immunodeficiency virus. Nature of the series: Antiviral activity against raltegravir-resistant HIV expressing integrase Q148H/G140S mutant infected in HEK293T cells after 48 hrs by luciferase reporter gene assay. Format: functional, organism-based. The note with it: Human immunodeficiency virus 1, HEK-293T. In outline:
(§1)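 VSV-G-pseudotyped, env-deleted HIV-1 carrying luciferase in nef, made by cotransfecting 293T cells; integrase resistance mutations introduced by site-directed mutagenesis. 293T cells seeded 16 h before compound, preincubated with compound 4 h at 37 °C, then infected with virus giving about 10,000 luciferase light units without compound. Luciferase read 48 h post-infection.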
Background: Reporter assays use an easily measured gene product as a stand-in for the process of interest.

In series [4] the test system is Human immunodeficiency virus. Nature of the series: Antiviral activity against raltegravir-resistant HIV expressing integrase N155H/E92Q mutant infected in HEK293T cells after 48 hrs by luciferase reporter gene assay. Format: functional, organism-based, HEK-293T. In outline: as §1
For series [5], the system named is Human immunodeficiency virus. Nature of the series: Antiviral activity against wild type HIV assessed as inhibition of p24 antigen production after 48 hrs by cell based luciferase reporter gene assay in presence of 10% normal human serum. The format is functional, organism-based. The note with it: Human immunodeficiency virus 1, 48 h.
Series [6] has as its system Human immunodeficiency virus. Nature of the series: Antiviral activity against wild type HIV assessed as inhibition of p24 antigen production after 48 hrs by cell based luciferase reporter gene assay in presence of 50% normal human serum. Format: functional, organism-based. Conditions: Human immunodeficiency virus 1, 48 h.
The test system of series [7] is Human immunodeficiency virus. Nature of the series: Antiviral activity against raltegravir-resistant HIV expressing integrase Q148H/G140S mutant infected in HEK293T cells after 48 hrs by luciferase reporter gene assay in presence of 10% FBS. The format is functional, organism-based. Conditions: Human immunodeficiency virus 1, HEK-293T. In short, it runs like this: as §1

The test system of series [8] is Human immunodeficiency virus. Nature of the series: Antiviral activity against raltegravir-resistant HIV expressing integrase N155H/E92Q mutant infected in HEK293T cells after 48 hrs by luciferase reporter gene assay in presence of 10% FBS. Format: functional, organism-based. Conditions: Human immunodeficiency virus 1, HEK-293T. In outline: as §1
Series [9] in a line: Half life in microsomes. Format: ADME, Microsome.
Setting [10] is: Human immunodeficiency virus 1, HEK-293T, 48 h, read-out: EC50.

Turning to `CC(C)N1CCN(c2cc(N3CCN(C)C3=O)c3nc(-c4ncc(Cc5ccc(F)cc5)s4)c(O)c(=O)n3c2)CC1`, the IC50 in series [1] (read-out: IC50) amounted to 19 nM. For the same molecule, the results for the EC50 in series [2], in series [3] and in series [4] (setting [10]) were 6.8 nM, 21 nM and 8.9 nM, respectively.
Regarding `CC(NC1CC1)c1cc(N2CCN(C)C2=O)c2nc(-c3ncc(Cc4ccc(F)cc4)s3)c(O)c(=O)n2c1` (stereo not drawn), the IC50 entry in series [1] is recorded as “Not Active”. In addition, the values for the concentration giving a half-maximal response (EC50) in [2], in [3] and in series [4] (hek-293t) were 11.5 nM, 268 nM and “Not Active”, respectively.
With `CN1CCN(c2cc(N3CCOCC3)cn3c(=O)c(O)c(-c4ncc(Cc5ccc(F)cc5)s4)nc23)S1(=O)=O`, the 50% inhibitory concentration (IC50) in series [1] (read-out: IC50) turned out to be 38 nM. Besides, the results for the EC50 in series [2], in series [3] and in series [4] (setting [10]) were 8.5 nM, 112 nM and 18.5 nM, respectively.
For `O=C1OCCN1c1cc(N2CCOCC2)cn2c(=O)c(O)c(-c3ncc(Cc4ccc(F)cc4)s3)nc12` the same measures were 26 nM, 7.1 nM, 108 nM and 25 nM.
Regarding `CC(O)c1cc(N2CCOCC2)cn2c(=O)c(O)c(-c3ncc(Cc4ccc(F)cc4)s3)nc12` (stereo not drawn), the IC50 entry in [1] is recorded as “Not Active”. Also, the 50% effective concentration (EC50) in series [2] was 10.5 nM; in [3], 800 nM; in [4] (hek-293t) it was “Not Active”.
As to `O=C1CNCCN1c1cc(N2CCOCC2)cn2c(=O)c(O)c(-c3ncc(Cc4ccc(F)cc4)s3)nc12`, the half-maximal effective concentration (EC50) was found to be 4 nM in series [5], 6.1 nM in series [6], 34.5 nM in series [7] and 6.7 nM in [8]. Moreover, the half-life in [9] was 52 min.
For `O=C1CCCN1c1cc(N2CCOCC2)cn2c(=O)c(O)c(-c3ncc(Cc4ccc(F)cc4)s3)nc12`, the IC50 result in [1] is “Not Active”. Also, the EC50 in series [2] was 21 nM; in series [3], 335 nM; in series [4] (hek-293t) it was “Not Active”.
As for `O=c1c(O)c(-c2ncc(Cc3ccc(F)cc3)s2)nc2ccc(N3CCOCC3)cn12`, the IC50 in [1] (read-out: IC50) came to 20 nM. Besides, the EC50 turned out to be 32 nM in series [2], 3000 nM in series [3] and 74.5 nM in series [4] (setting [10]).
Take `CN1CCN(c2cc(N3CCNCC3=O)cn3c(=O)c(O)c(-c4ncc(Cc5ccc(F)cc5)s4)nc23)C1=O`: the IC50 result in series [1] is given as “Not Active”. The EC50 in series [2] is 27 nM; in series [3], 1100 nM; in series [4] (hek-293t), “Not Active”.
With `CC(C)N(C)C(=O)Nc1cc(N2CCOCC2)cn2c(=O)c(O)c(-c3ncc(Cc4ccc(F)cc4)s3)nc12`, the IC50 result in series [1] is listed as “Not Active”. Further, the EC50 was 22 nM in [2], more than 10000 nM in series [3] and “Not Active” in series [4] (hek-293t).
Consider `O=c1c(O)c(-c2ncc(Cc3ccc(F)cc3)s2)nc2c(Br)cc(N3CCOCC3)cn12`, for which, in series [1] (read-out: IC50), the IC50 amounted to 42 nM. For the same molecule, the EC50 came to 14 nM in [2], 2500 nM in series [3] and 19 nM in [4] (setting [10]).
In the case of `CC(=O)c1cc(N2CCOCC2)cn2c(=O)c(O)c(-c3ncc(Cc4ccc(F)cc4)s3)nc12`, the IC50 in series [1] (read-out: IC50) stood at 15 nM. The EC50 was 9.5 nM in [2], 885 nM in [3] and “Not Active” in series [4] (hek-293t).
With `CN1CCCN(c2cc(N3CCOCC3)cn3c(=O)c(O)c(-c4ncc(Cc5ccc(F)cc5)s4)nc23)C1=O`, the IC50 result in series [1] is listed as “Not Active”. Besides, the results for the EC50 in series [2], in [3] and in series [4] (setting [10]) were 11.5 nM, 34 nM and 21.5 nM, respectively.
Consider `CC(C)N1CCN(c2cc(N3CCOCC3)cn3c(=O)c(O)c(-c4ncc(Cc5ccc(F)cc5)s4)nc23)C1=O`, for which the IC50 in series [1] (read-out: IC50) came to 19 nM. The EC50 came to 7.5 nM in [2], 18 nM in series [3] and 9.7 nM in [4] (setting [10]).
Turning to `O=C1OCCCN1c1cc(N2CCOCC2)cn2c(=O)c(O)c(-c3ncc(Cc4ccc(F)cc4)s3)nc12`, the IC50 result in [1] is recorded as “Not Active”. Besides, the EC50 in series [2] is 4.3 nM; in [3], 16.5 nM; in [4] (setting [10]), 10.5 nM.
As for `CN1CCN(c2cc(CN3CCOCC3)cn3c(=O)c(O)c(-c4ncc(Cc5ccc(F)cc5)s4)nc23)C1=O`, the half-inhibitory concentration (IC50) in series [1] (read-out: IC50) worked out at 25 nM. For the same molecule, the EC50 in series [2] was found to be 3.5 nM; in [3], 243 nM; in series [4] (setting [10]) it was 14.5 nM.
On the same counts, the results for `CN1CCN(c2cc(N3CCOCC3)cn3c(=O)c(O)c(-c4ncc(Cc5ccc(F)cc5)s4)nc23)C1=O` are 47 nM, 24 nM, 71 nM and 10 nM.
For `O=C(c1cc(N2CCOCC2)cn2c(=O)c(O)c(-c3ncc(Cc4ccc(F)cc4)s3)nc12)N1CCCC1` the same measures were 70 nM, 81 nM, 1180 nM and 200 nM.
On the same counts, the results for `CN1CCN(c2cc(N(C)C)cn3c(=O)c(O)c(-c4ncc(Cc5ccc(F)cc5)s4)nc23)C1=O` are 90 nM, 19.5 nM, 92.5 nM and 32.5 nM.
For `CC1CN(C)CCN1c1cc(N2CCCOC2=O)c2nc(-c3ncc(Cc4ccc(F)cc4)s3)c(O)c(=O)n2c1` (stereo not drawn), the EC50 was found to be 4.2 nM in series [5], 5.5 nM in series [6], 40.5 nM in series [7] and 5.2 nM in series [8]. This molecule yielded a half-life in series [9] of 18 min.
Take `CC(c1cc(N2CCOCC2)cn2c(=O)c(O)c(-c3ncc(Cc4ccc(F)cc4)s3)nc12)N1CCCCC1` (stereo not drawn): in series [1], the half-inhibitory concentration (IC50) entry is on record as “Not Active”. In addition, the EC50 in [2] was 110 nM; in [3], 5500 nM; in series [4] (hek-293t), “Not Active”.
Turning to `COc1cc(N2CCOCC2)cn2c(=O)c(O)c(-c3ncc(Cc4ccc(F)cc4)s3)nc12`, in series [1], the half-inhibitory concentration (IC50) entry is given as “Not Active”. In addition, the figures for the EC50 in series [2], in [3] and in [4] (hek-293t) were 100 nM, 5900 nM and “Not Active”, respectively.
For the molecule `O=c1c(O)c(-c2ncc(Cc3ccc(F)cc3)s2)nc2c(N3CCCS3(=O)=O)cc(N3CCOCC3)cn12`, in series [1] (read-out: IC50), the IC50 was 48 nM. Further, the results for the EC50 in series [2], in [3] and in series [4] (setting [10]) were 6.4 nM, 280 nM and 49.5 nM, respectively.
Turning to `CC(C)N(C)C(=O)N(C)c1cc(N2CCOCC2)cn2c(=O)c(O)c(-c3ncc(Cc4ccc(F)cc4)s3)nc12`, in series [1], the IC50 entry was “Not Active”. Moreover, the EC50 in series [2] was 16.5 nM; in series [3], 120 nM; in series [4] (hek-293t), “Not Active”.
Take `CN1CCN(c2cc(N3CCCOC3=O)c3nc(-c4ncc(Cc5ccc(F)cc5)s4)c(O)c(=O)n3c2)CC1`: the EC50 in series [5] was determined as 3.5 nM; in [6], 6.6 nM; in series [7], 29.5 nM; in series [8], 4.9 nM. In addition, the half-life in series [9] was determined as 67.8 min.

(Values after ChEMBL document CHEMBL1221310, “Discovery of potent HIV integrase inhibitors active against raltegravir resistant viruses” (Bioorg Med Chem Lett, 2010).)
